{"data": "Experimental data gathered from unrelated publications", "MAL12": "Alpha-glucosidase MAL12 (MAL12, Saccharomyces cerevisiae S288c, UniProt P53341)"}
{"SMILES": "Cc1ccc2[nH]c(=O)c(CNC3CCCCC3)cc2c1", "target": "Alpha-1A adrenergic receptor (ADRA1A, Homo sapiens, UniProt P35348, M292L)", "assay": "calcium signal, antagonist", "IC50 [µM]": 11}
{"SMILES": "COc1ccc(NC(=O)Cn2cc(COc3ccc(C(c4c(O)c5ccccc5oc4=O)c4c(O)c5ccccc5oc4=O)cc3OC)nn2)c(OC)c1", "target": "MAL12", "assay": "enzyme activity, inhibitor, absorbance", "IC50 [µM]": 52}
{"SMILES": "NC(=S)N/N=C/c1cc2ccccc2nc1SCc1cn(CC(=O)Nc2cccc([N+](=O)[O-])c2)nn1", "target": "MAL12", "assay": "enzyme activity, inhibitor", "IC50 [µM]": 217}
{"SMILES": "C[C@@H]1O[C@@H](O[C@H]2[C@H](O)[C@@H](O)[C@H](OC[C@H]3O[C@@H](OC(=O)[C@]45CCC(C)(C)C[C@H]4C4=CC[C@@H]6[C@@]7(C)CC[C@H](O[C@@H]8OC[C@H](O)[C@H](O)[C@H]8O)C(C)(C)[C@@H]7CC[C@@]6(C)[C@]4(C)CC5)[C@H](O)[C@@H](O)[C@@H]3O)O[C@@H]2CO)[C@H](O)[C@H](O)[C@H]1O", "target": "MAL12", "assay": "enzyme activity, inhibitor", "IC50 [µM]": 0.89}
{"SMILES": "CC(C)C[C@H](NC(=O)[C@H](Cc1ccccc1)NC(=O)OCc1ccccc1)C(=O)C=O", "target": "Cathepsin S (CTSS, Homo sapiens, UniProt P25774)", "assay": "enzyme activity, inhibitor, fluorescence", "IC50 [µM]": 0.15}
{"SMILES": "Cc1ccc2oc(=O)cc(NCCO)c2c1", "target": "Alpha-1A adrenergic receptor (ADRA1A, Homo sapiens, UniProt P35348, I178V/M292L)", "assay": "calcium signal, antagonist", "IC50 [µM]": 324}
{"SMILES": "Cn1c(=O)c2c(ncn2C)n(C)c1=O", "target": "Solute carrier family 22 member 6 (SLC22A6, Homo sapiens, UniProt Q4U2R8)", "assay": "transporter uptake, inhibitor, radiometric", "conditions": "oocytes", "IC50 [µM]": 155}
{"SMILES": "C[C@@H]1O[C@@H](O[C@H]2[C@H](O[C@H]3CC[C@@]4(C)[C@@H](CC[C@]5(C)[C@@H]4CC=C4[C@@H]6CC(C)(C)CC[C@]6(C(=O)O)CC[C@]45C)[C@]3(C)CO)OC[C@H](O)[C@@H]2O)[C@H](O)[C@H](O)[C@H]1O", "target": "MAL12", "assay": "enzyme activity, inhibitor", "IC50 [µM]": 0.6}
{"SMILES": "COc1cc(C(c2c(O)c3ccccc3oc2=O)c2c(O)c3ccccc3oc2=O)ccc1OCc1cn(CC(=O)Nc2ccc(Br)cc2)nn1", "target": "MAL12", "assay": "enzyme activity, inhibitor, absorbance", "IC50 [µM]": 81.7}
{"SMILES": "Cc1ccc(NC(=O)Cn2cc(CSc3nc4ccccc4cc3/C=N/NC(N)=S)nn2)cc1", "target": "MAL12", "assay": "enzyme activity, inhibitor", "IC50 [µM]": 490}
{"SMILES": "CC1(C)CC[C@]2(C(=O)O)CC[C@]3(C)C(=CC[C@@H]4[C@@]5(C)CC[C@H](O[C@@H]6O[C@H](C(=O)O)[C@@H](O)[C@H](O)[C@H]6O)C(C)(C)[C@@H]5CC[C@]43C)[C@@H]2C1", "target": "MAL12", "assay": "enzyme activity, inhibitor", "IC50 [µM]": 0.69}
{"SMILES": "CC1(CN)CCN(c2cnc3c(Sc4ccncc4Cl)n[nH]c3n2)CC1", "target": "Tyrosine-protein phosphatase non-receptor type 1 (PTPN1, Homo sapiens, UniProt P18031)", "assay": "enzyme activity, inhibitor", "IC50 [µM]": "> 100"}
{"SMILES": "NC(=S)N/N=C/c1cc2ccccc2nc1SCc1cn(CC(=O)Nc2ccccc2)nn1", "target": "MAL12", "assay": "enzyme activity, inhibitor", "IC50 [µM]": 379}
{"SMILES": "C[C@@H]1O[C@@H](O[C@H]2[C@H](O)[C@@H](O)[C@H](OC[C@H]3O[C@@H](OC(=O)[C@]45CCC(C)(C)C[C@H]4C4=CC[C@@H]6[C@@]7(C)CC[C@H](O[C@@H]8OC[C@H](O)[C@H](O)[C@H]8O[C@@H]8O[C@H](CO)[C@@H](O)[C@H](O)[C@H]8O)C(C)(C)[C@@H]7CC[C@@]6(C)[C@]4(C)CC5)[C@H](O)[C@@H](O)[C@@H]3O)O[C@@H]2CO)[C@H](O)[C@H](O)[C@H]1O", "target": "MAL12", "assay": "enzyme activity, inhibitor", "IC50 [µM]": 0.61}
{"SMILES": "NC(=S)N/N=C/c1cc2ccccc2nc1SCc1cn(CC(=O)Nc2ccc(O)cc2)nn1", "target": "MAL12", "assay": "enzyme activity, inhibitor", "IC50 [µM]": 311}
{"SMILES": "COc1cc(C(c2c(O)c3ccccc3oc2=O)c2c(O)c3ccccc3oc2=O)ccc1OCc1cn(CC(=O)Nc2cccc([N+](=O)[O-])c2)nn1", "target": "MAL12", "assay": "enzyme activity, inhibitor, absorbance", "IC50 [µM]": 16.3}
{"SMILES": "Cc1cccc(C)c1NC(=O)Cn1cc(CSc2nc3ccccc3cc2/C=N/NC(N)=S)nn1", "target": "MAL12", "assay": "enzyme activity, inhibitor", "IC50 [µM]": 150}
{"SMILES": "COc1cc(C(c2c(O)c3ccccc3oc2=O)c2c(O)c3ccccc3oc2=O)ccc1OCc1cn(CC(=O)Nc2ccccc2C)nn1", "target": "MAL12", "assay": "enzyme activity, inhibitor, absorbance", "IC50 [µM]": 50.2}
{"SMILES": "Cc1cccc(NC(=O)Cn2cc(CSc3nc4ccccc4cc3/C=N/NC(N)=S)nn2)c1C", "target": "MAL12", "assay": "enzyme activity, inhibitor", "IC50 [µM]": 247}
{"SMILES": "C[C@@H]1O[C@@H](O[C@H]2[C@H](O[C@H]3CC[C@]4(C)[C@H]5CC=C6[C@@H]7CC(C)(C)CC[C@]7(C(=O)O[C@@H]7O[C@H](CO[C@@H]8O[C@H](CO)[C@@H](O[C@@H]9O[C@@H](C)[C@H](O)[C@@H](O)[C@H]9O)[C@H](O)[C@H]8O)[C@@H](O)[C@H](O)[C@H]7O)CC[C@@]6(C)[C@]5(C)CC[C@H]4C3(C)C)OC[C@H](O)[C@@H]2O)[C@H](O)[C@H](O)[C@H]1O", "target": "MAL12", "assay": "enzyme activity, inhibitor", "IC50 [µM]": 0.47}
